Assay results published in ChEMBL document CHEMBL2163245 (J Med Chem, 2012).
Active and inactive are the calls of the source. No cut-off for these calls is given here.

Key:
[1] = biological target: T1, Potassium voltage-gated channel subfamily KQT member 4 (Homo sapiens, UniProt P56696); assay: Antagonist activity at KCNQ4 expressed in CHO cells incubated for 3 mins by automated patch clamp assay; type: functional, cell-based
T1 sequence (P56696 whole entry): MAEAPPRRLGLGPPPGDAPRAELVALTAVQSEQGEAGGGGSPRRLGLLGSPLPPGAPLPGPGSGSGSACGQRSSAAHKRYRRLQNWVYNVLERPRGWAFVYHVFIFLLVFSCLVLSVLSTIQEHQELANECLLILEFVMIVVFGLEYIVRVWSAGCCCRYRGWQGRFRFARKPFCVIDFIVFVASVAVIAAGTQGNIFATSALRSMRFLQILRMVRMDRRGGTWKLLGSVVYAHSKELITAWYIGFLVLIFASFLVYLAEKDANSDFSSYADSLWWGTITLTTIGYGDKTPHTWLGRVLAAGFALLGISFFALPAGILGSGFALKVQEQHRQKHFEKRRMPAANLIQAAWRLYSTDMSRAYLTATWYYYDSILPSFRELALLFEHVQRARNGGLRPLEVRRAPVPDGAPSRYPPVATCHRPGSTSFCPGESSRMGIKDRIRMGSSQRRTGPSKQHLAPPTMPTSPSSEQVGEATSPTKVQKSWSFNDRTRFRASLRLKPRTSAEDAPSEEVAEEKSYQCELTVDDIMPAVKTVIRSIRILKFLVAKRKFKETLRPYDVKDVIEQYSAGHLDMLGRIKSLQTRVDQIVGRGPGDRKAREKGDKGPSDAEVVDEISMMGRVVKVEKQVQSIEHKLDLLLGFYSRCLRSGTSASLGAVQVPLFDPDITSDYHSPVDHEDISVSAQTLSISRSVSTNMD
In short: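 Population patch clamp on CHO cells stably expressing KCNQ4, freshly dislodged at 7,000 cells/well in extracellular solution (mM: 137 NaCl, 4 KCl, 1 MgCl2, 1.8 CaCl2, 10 HEPES, 10 glucose, pH 7.4). Cells were perforated with 50 μg/ml amphotericin B, held at -70 mV, and stepped to +40 mV. Current was measured at +40 mV before and after 3 min compound exposure and expressed as percent change in the same well.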

Cytochrome P450 1A2 = biological target: T2, Cytochrome P450 1A2 (Homo sapiens, UniProt P05177)
T2 sequence (P05177 whole entry): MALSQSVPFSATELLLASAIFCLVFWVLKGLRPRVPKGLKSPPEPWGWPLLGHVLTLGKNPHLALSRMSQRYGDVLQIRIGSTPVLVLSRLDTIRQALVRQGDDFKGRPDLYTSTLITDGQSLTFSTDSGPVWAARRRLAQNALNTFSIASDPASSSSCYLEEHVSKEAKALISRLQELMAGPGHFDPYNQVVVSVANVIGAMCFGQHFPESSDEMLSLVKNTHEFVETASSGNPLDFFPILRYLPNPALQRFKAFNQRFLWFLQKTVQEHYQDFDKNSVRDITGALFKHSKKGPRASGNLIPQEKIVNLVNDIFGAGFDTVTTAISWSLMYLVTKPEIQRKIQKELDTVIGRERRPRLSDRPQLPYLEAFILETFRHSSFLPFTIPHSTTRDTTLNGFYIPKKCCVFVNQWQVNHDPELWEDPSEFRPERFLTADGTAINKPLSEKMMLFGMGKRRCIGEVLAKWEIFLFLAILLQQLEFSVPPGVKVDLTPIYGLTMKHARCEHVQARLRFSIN

[2] = Inhibition of N-type calcium channel at 10 uM
[3] = Plasma concentration in Sprague-Dawley rat at 10 mg/kg, ip after 1 hr by LC.MS analysis; type: ADME, organism-based; parameters: dose 10 mg/kg, route intraperitoneal
In short: (§1)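 Male Sprague-Dawley rats (250 g) dosed 10 mg/kg i.p., formulated 3 mg/mL in 10% Tween 80/sterile water. Blood (cardiac puncture) and brain taken at 1 h. Brain washed in cold PBS, frozen, homogenized 1:3 (w/w) in 70:30 isopropanol:water. Plasma and homogenate precipitated with acetonitrile containing carbamazepine internal standard, diluted 1:1 with water, quantified by ESI LC/MS/MS using MRM in positive mode.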

Brain = assay: Fraction unbound in rat brain homogenate; type: ADME, tissue-based
[4] = biological target: Potassium voltage-gated channel subfamily KQT member 2 (Homo sapiens, UniProt O43526); assay: Antagonist activity at KCNQ2 expressed in CHO cells incubated for 3 mins by automated patch clamp assay; type: functional, cell-based
Sequence of Potassium voltage-gated channel subfamily KQT member 2 (O43526 whole entry): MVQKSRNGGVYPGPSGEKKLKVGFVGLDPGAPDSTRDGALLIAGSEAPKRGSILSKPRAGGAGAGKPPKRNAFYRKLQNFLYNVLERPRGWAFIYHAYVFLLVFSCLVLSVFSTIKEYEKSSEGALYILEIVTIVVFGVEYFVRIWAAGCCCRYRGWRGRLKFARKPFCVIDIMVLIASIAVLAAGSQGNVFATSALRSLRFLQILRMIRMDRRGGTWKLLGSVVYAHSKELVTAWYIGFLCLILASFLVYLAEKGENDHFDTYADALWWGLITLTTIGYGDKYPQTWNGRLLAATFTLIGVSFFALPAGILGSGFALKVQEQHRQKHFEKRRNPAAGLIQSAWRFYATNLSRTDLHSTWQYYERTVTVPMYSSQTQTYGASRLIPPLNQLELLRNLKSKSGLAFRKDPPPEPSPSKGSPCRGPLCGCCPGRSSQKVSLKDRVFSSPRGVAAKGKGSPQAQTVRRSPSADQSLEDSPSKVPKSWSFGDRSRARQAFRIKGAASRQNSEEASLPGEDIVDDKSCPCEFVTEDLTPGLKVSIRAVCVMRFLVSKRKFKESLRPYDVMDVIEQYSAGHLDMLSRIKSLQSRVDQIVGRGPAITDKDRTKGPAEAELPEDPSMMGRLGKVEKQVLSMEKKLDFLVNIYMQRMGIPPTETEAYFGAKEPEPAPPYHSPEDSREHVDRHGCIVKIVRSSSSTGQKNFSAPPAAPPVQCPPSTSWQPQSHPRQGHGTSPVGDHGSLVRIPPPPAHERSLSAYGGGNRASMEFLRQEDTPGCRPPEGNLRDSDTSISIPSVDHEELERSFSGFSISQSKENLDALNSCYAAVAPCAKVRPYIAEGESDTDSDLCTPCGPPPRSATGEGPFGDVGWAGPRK

Cytochrome P450 2D6 = Cytochrome P450 2D6 (Homo sapiens, UniProt P10635)
Sequence of Cytochrome P450 2D6 (P10635 whole entry): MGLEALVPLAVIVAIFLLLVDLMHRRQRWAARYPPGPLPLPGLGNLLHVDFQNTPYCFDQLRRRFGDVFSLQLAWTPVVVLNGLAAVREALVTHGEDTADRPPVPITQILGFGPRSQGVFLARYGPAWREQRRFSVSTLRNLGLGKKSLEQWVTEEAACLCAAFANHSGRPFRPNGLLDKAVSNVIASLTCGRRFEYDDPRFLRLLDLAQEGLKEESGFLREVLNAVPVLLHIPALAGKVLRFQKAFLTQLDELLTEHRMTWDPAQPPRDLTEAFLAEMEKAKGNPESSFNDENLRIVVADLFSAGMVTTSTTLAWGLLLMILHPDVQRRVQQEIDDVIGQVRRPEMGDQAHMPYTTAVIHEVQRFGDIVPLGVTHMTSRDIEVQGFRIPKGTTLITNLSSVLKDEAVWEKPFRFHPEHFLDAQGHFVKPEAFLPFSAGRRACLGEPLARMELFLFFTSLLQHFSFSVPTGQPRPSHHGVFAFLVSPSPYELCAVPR

Cytochrome P450 2C9 = Cytochrome P450 2C9 (Homo sapiens, UniProt P11712)
Sequence of Cytochrome P450 2C9 (P11712 whole entry): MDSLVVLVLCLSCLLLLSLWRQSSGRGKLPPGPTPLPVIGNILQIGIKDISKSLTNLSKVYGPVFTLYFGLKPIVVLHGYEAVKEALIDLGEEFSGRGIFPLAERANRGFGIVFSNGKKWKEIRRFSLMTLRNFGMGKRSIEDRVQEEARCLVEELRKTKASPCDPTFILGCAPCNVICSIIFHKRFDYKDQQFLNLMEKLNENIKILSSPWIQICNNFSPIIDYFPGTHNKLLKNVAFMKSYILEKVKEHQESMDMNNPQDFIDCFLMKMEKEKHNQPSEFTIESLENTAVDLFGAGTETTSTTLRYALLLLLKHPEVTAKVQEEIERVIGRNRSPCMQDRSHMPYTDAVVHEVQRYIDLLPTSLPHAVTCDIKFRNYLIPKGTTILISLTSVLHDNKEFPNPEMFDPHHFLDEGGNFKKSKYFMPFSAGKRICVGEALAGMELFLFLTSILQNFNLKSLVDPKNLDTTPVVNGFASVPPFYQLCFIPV

[5] = biological target: Voltage-gated potassium channel, KQT; KCNQ2(Kv7.2)/KCNQ3(Kv7.3) (Homo sapiens, UniProt O43525+O43526); assay: Antagonist activity at KCNQ2/Q3 expressed in CHO cells incubated for 3 mins by automated patch clamp assay
Sequence of Voltage-gated potassium channel, KQT; KCNQ2(Kv7.2)/KCNQ3(Kv7.3) (O43526 whole entry): as the sequence (O43526 whole entry) above
Sequence of Voltage-gated potassium channel, KQT; KCNQ2(Kv7.2)/KCNQ3(Kv7.3) (O43525 whole entry): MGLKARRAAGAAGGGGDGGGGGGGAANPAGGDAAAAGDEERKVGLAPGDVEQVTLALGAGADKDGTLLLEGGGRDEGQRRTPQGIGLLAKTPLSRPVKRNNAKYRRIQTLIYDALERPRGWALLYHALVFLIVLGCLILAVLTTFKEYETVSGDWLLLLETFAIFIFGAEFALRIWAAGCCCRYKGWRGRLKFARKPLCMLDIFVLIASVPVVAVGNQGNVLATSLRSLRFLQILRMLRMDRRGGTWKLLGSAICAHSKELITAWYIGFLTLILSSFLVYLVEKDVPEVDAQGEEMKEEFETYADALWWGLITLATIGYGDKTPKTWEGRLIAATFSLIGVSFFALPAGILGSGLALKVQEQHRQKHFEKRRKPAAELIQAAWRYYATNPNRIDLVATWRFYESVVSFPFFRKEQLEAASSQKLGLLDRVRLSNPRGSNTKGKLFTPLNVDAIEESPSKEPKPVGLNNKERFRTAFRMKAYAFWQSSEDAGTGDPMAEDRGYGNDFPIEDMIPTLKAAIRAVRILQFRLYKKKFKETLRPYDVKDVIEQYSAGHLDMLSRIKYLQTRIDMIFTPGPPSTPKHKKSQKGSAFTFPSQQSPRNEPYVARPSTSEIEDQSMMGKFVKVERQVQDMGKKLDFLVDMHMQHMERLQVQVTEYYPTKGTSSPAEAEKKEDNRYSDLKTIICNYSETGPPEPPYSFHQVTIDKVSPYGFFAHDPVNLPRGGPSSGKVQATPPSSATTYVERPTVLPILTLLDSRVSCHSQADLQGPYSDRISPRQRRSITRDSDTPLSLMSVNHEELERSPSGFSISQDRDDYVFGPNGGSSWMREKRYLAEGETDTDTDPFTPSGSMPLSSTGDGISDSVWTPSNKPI

[6] = biological target: T3, Potassium voltage-gated channel subfamily KQT member 1 (Homo sapiens, UniProt P51787); assay: Antagonist activity at KCNQ1 expressed in CHO cells incubated for 3 mins by automated patch clamp assay
T3 sequence (P51787 whole entry): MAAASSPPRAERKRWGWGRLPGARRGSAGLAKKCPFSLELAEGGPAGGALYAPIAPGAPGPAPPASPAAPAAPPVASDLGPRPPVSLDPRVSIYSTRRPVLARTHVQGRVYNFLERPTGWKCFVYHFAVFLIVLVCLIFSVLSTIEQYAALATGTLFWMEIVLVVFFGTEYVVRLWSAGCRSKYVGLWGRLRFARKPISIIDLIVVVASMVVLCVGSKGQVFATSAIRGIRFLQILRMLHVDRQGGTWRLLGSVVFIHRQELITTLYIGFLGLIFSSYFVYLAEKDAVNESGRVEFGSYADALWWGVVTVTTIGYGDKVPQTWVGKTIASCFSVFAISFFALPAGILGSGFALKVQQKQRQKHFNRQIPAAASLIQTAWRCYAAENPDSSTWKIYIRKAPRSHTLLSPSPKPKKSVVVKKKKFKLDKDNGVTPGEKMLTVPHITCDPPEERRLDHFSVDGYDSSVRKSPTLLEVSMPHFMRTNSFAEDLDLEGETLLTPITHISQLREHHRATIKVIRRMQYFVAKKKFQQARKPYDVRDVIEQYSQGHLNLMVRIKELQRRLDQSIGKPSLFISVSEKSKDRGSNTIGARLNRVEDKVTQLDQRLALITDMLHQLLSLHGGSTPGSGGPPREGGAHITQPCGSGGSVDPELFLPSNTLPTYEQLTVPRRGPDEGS

[7] = biological target: Voltage-gated potassium channel, IKs; KCNQ1(Kv7.1)/KCNE1(MinK) (Homo sapiens, UniProt P15382+P51787); assay: Antagonist activity at KCNQ1/E1 expressed in CHO cells incubated for 3 mins by automated patch clamp assay
[8] = Inhibition of L-type calcium channel at 10 uM
[9] = Drug uptake in Sprague-Dawley rat brain at 10 mg/kg, ip after 1 hr by LC/MS analysis; type: ADME, organism-based; parameters: dose 10 mg/kg, route intraperitoneal; details: read-out: Drug uptake; in short: as §1
[10] = Inhibition of KATP
[11] = biological target: Melatonin receptor type 1A (Homo sapiens) (UniProt P48039); assay: Inhibition of human MT1 at 10 uM
Sequence of Melatonin receptor type 1A (Homo sapiens) (P48039 whole entry): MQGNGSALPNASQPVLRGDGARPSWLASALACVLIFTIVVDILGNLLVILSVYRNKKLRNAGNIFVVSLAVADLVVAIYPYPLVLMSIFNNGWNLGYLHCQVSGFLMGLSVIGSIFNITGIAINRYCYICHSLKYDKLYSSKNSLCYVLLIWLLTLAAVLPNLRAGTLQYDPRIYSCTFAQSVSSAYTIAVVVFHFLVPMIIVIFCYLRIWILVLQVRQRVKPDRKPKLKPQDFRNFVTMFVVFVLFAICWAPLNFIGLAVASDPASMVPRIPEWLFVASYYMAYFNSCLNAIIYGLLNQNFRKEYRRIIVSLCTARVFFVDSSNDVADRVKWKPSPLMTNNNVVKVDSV

[12] = biological target: Voltage-gated inwardly rectifying potassium channel KCNH2 (Homo sapiens, UniProt Q12809); assay: Inhibition of human ERG
Sequence of Voltage-gated inwardly rectifying potassium channel KCNH2 (Q12809 whole entry): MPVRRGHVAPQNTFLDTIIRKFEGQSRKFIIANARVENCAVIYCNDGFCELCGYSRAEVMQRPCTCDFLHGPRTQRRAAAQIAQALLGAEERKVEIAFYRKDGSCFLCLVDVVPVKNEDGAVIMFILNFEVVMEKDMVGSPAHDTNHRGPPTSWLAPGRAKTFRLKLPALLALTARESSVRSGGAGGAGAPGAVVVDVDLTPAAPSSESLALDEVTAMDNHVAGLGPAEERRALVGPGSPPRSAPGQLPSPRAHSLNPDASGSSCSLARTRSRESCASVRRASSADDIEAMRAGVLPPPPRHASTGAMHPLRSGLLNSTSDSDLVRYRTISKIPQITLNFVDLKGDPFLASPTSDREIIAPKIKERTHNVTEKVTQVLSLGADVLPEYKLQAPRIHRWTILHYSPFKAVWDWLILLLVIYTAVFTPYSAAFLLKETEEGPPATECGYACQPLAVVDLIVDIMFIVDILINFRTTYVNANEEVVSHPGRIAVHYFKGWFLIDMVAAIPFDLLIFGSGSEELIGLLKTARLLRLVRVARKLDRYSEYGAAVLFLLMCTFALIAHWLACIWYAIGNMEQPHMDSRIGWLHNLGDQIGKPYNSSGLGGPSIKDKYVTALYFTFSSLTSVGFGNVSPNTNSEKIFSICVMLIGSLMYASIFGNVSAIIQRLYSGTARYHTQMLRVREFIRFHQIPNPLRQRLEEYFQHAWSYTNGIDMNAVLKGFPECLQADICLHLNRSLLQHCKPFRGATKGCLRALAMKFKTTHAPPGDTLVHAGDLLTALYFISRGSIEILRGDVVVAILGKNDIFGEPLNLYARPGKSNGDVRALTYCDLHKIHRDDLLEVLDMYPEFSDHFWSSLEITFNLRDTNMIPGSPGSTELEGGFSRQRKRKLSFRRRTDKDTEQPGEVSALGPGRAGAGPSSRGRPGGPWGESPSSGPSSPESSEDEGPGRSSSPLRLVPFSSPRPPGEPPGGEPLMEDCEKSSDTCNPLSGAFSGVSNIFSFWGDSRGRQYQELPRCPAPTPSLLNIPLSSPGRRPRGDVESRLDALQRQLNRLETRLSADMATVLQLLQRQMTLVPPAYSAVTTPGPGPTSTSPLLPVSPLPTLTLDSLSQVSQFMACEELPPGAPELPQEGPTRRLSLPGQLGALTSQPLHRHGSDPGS

Plasma = assay: Fraction unbound in rat plasma; type: ADME, cell-free

## CC[C@H](C(=O)Nc1ccccc1N1CCCC1)c1ccccc1
[1]
  IC50: 0.2 µM
Cytochrome P450 1A2
  IC50: 6.1 µM
[2]
  inhibition: inactive
[3]
  concentration at 1 h: 116 ng/mL
Brain
  Fu: 0.3%
[4]
  IC50: 0.07 µM
Cytochrome P450 2D6
  IC50: 19.9 µM
Cytochrome P450 2C9
  IC50: 18.9 µM
[5]
  IC50: 0.12 µM
[6]
  IC50: 2.92 µM
[7]
  IC50: 8.12 µM
[8]
  inhibition: inactive
[9]
  concentration at 1 h: 208 ng/g
[10]
  inhibition: inactive
[11]
  inhibition: 61%
[12]
  inhibition (INH): Not Active
Plasma
  Fu: 0.6%
